The entries come from a sample that favours hits as a whole.
PDI inh – inhibitors of human PDI, primary screen, biochemical, turbidity, single point, plate reader | 350,000 compounds, 0.052% hits | inhibition, % at 10 µM | AID 588391, 2011 | PDI insulin aggregation turbidity, A650, 90 min | Protein disulfide-isomerase (Homo sapiens), P07237;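 active = mean inhibition across replicates of 30% or more, whatever share of single replicates reach that level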
S100A4 inh HTS – inhibitors of S100A4-myosin IIA peptide binding, primary screen, biochemical, fluorescence polarization, TAMRA-MyoIIA peptide. Protein S100-A4 (Homo sapiens), P26447. inhibition, % at 10.7 µM. 360,000 compounds, 0.14% hits;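 active = mean inhibition of at least 70% across replicates, with every replicate also reaching that level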
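incubation = readout 5 min after mixing, signal stable up to 60 min | system = S100A4 monomer protein | buffer or medium = HEPES pH 7.2 with CaCl2, KCl, NaCl, DTT, Triton | benchmarks = neutral control DMSO, positive control TFP | also added = fluorescent myosin IIA peptide, 5 nM | compound dosing = one concentration per compound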
ERp5 block – inhibitors of ERp5-driven insulin aggregation, primary screen, biochemical, turbidity, absorbance 650 nm, single point; Protein disulfide-isomerase A6 (Homo sapiens), Q15084; 90 min; inhibition, % at 9.99 µM; 350,000 compounds, 0.05% hits; AID 651711, 2012;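 active = mean replicate inhibition above about 25%, with every replicate also reaching it, limit read from the data, passing the limit was not always enough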
FGF22 binding-1 – binders of human FGF22 protein, primary screen, FGF22 synaptogenesis inhibitor project, biophysical, thermal shift, single point; Fibroblast growth factor 22 (Homo sapiens), Q9HCT0; AID 651658, 2012; activity (Tm shift, normalised), % at 9.99 µM; recombinant FGF22 thermal shift, SYPRO orange fluorescence; percent of sucrose octasulfate shift, DMSO zero; 340,000 compounds, 1.5% hits;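 active = mean Tm shift, scaled 0 neutral to 100 positive control, at about 1.3% or above, every replicate too, limit read from the data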
ERAP1 inh – human ERAP1 aminopeptidase inhibitors, primary screen, biochemical, single point, plate reader; Endoplasmic reticulum aminopeptidase 1 (Homo sapiens), Q9NZ08; recombinant ERAP1, Leu-AMC fluorescence, 60 min; inhibition, % at 10.7 µM; 340,000 compounds, 0.15% hits;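 active = mean replicate inhibition of at least 30%, or all replicates individually reaching that 30% level; inactive = mean below 30% and not every replicate reaching it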
FGF22 binding-2 – binders of human FGF22 protein, dose response, FGF22 synaptogenesis inhibitor project, biophysical, thermal shift, cherry-pick retest; AID 720646, 2013; shares compounds with FGF22 binding-1; recombinant FGF22 thermal shift, SYPRO orange fluorescence; 1,000 compounds, 2% hits; thermal shift activity, °C (ΔTm) at 38 µM;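 active = fitted rise in melting shift crosses a set limit at or below the top valid dose tested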
SYPRO no-protein – compound-only thermal shift signal without protein, dose response, artefact control for FGF22 binder project, biochemical, cherry-picked samples, RT-PCR instrument; shares compounds with FGF22 binding-1; compound-only SYPRO orange thermal shift counter-screen, no protein; AC50, µM (doses to about 38 µM); 1,000 compounds, 2% hits; AID 743019, 2013;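 active = rising signal whose fitted curve reaches the 0.54 level within the top valid dose, showing a melting point, actives reach about 13 µM in these data; inactive = the rest, including activity in the opposite direction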; also: value is where the raw curve crosses a fixed level and not half-maximal
Hits are given with their value; i = inactive; ? = inconclusive; nt = no result shown.

SMILES	PDI inh	S100A4 inh HTS	ERp5 block	FGF22 binding-1	ERAP1 inh	FGF22 binding-2	SYPRO no-protein
C#CCNC(=O)C1=C[C@H](c2coc3ccccc3c2=O)[C@@H](CCCO)[C@H](OCC)O1	i	i	i	i	i	nt	nt
CCOC(=O)C(=O)C1=C(N2CCOCC2)/C(=C\c2cccc([N+](=O)[O-])c2)CC1	i	i	i	i	i	nt	nt
Cc1ccc(S(=O)(=O)N(C)c2ccc(OC(=O)COc3ccccc3)cc2)cc1	?	i	i	15	i	i	i
CCOC(=O)c1cc(CC)sc1NC(=O)CCC(=O)O	i	nt	nt	nt	nt	nt	nt
O=C(NCCc1ccccc1)c1ccc(NC(=O)C2CCCCC2)cc1	i	i	i	i	i	nt	nt
C[C@@H]1CN([C@H](C)CO)C(=O)c2cc(NS(=O)(=O)c3ccc(F)cc3)ccc2O[C@@H]1CN(C)C(=O)Nc1ccc(F)cc1	nt	i	i	i	i	nt	nt
CCN(C(=O)COC(=O)c1ccccc1Cc1ccccc1)C1CCS(=O)(=O)C1 (configuration not stated)	i	i	i	i	i	nt	nt
C[C@H](CO)N1C[C@H](C)[C@@H](CN(C)C)Oc2ncc(-c3cccnc3)cc2C1=O	nt	i	i	1.7	i	i	i
N#CCSc1ccccc1NC(=O)COC(=O)CCNC(=O)c1ccc([N+](=O)[O-])cc1	i	i	i	i	i	nt	nt
CC1CC(CC(=O)NC(=S)Nc2ccccc2Cl)C(=O)O1 (configuration not stated)	i	i	i	1.6	i	i	i
CCc1nnc(NS(=O)(=O)c2ccc(Nc3ccc([N+](=O)[O-])c4nonc34)cc2)s1	i	i	i	2.0	i	i	i
CC(C)(C)[S@](=O)N1Cc2cc(C(=O)N[C@@H]3CCN(Cc4ccccc4)C3)nc(-c3cccc(-c4cccnc4)c3)c2[C@@H]1CCO	nt	i	i	2.1	i	i	i
C[C@@H]1CCCCO[C@H](CN(C)C(=O)Nc2cccc3ccccc23)[C@H](C)CN([C@@H](C)CO)C(=O)c2cc(NC(=O)Nc3cccc4ccccc34)ccc2O1	nt	i	i	i	i	nt	nt
COc1cc(C(=O)N/C(=C\c2cn(C)c3ccccc23)C(=O)NCCCO)cc(OC)c1OC	i	i	i	i	i	nt	nt
COc1cccc(CSc2nnc(C(F)(F)F)n2Cc2ccc(F)cc2)c1	i	i	i	i	i	nt	nt

Bioassay records: PubChem BioAssay, Broad Institute
